Assay outcomes (PubChem BioAssay)
OXTR potentiate = human OXTR potentiation. AID 2445. activation, % at 3 µM. CHO-OTR cells, Fluo-8 calcium fluorescence, potentiator mode; 0% = oxytocin EC15, 100% = EC100. 320,000 compounds, 0.061% hits. P30559;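 active = activation above that plate's cutoff, the mean activation of tested compounds plus 3 SD, cut at about 6.6% in these data, passing the limit was not always enough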;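 also: 100% uses oxytocin at 75 nM as the full agonist control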
Target sequence (P30559 whole entry, looked up): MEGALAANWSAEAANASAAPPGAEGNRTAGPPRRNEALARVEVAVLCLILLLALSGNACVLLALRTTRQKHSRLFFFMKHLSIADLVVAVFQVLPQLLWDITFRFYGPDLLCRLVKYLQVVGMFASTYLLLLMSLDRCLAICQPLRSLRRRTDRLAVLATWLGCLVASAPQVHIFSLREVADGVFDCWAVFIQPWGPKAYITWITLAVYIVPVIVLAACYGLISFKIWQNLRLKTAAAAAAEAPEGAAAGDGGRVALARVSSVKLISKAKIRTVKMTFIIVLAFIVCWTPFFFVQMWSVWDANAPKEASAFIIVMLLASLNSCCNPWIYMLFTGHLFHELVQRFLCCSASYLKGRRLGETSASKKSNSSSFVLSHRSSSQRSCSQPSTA
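Assay system: CHO cell line stably expressing human OTR. Reagent: EC15 oxytocin agonist. Dosing: single dose, 3.0 µM nominal final compound concentration. Timing: compound 6 min at room temperature before oxytocin, 100 s read. Signal: kinetic Fluo-8 calcium fluorescence. Controls: oxytocin EC15 low and EC100 high.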
V1aR counter = V1a receptor agonism, counter-screen for OXTR agonists | CHO-V1R cells, Fluo-8 calcium fluorescence, agonist mode; 0% DMSO, 100% 3 nM vasopressin | activation, % at 3 µM | P37288 | 320,000 compounds, 0.25% hits;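 active = activation above the mean activation of all tested compounds plus 3 SD, per screening run, cut at about 20% in these data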;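 also: signal is peak over basal fluorescence ratio across a 100 second FLIPR read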
TAAR1 ag = human TAAR1 agonism; Q96RJ0; CHO RD-HGA16 TAAR1, Fluo-8 calcium fluorescence; vehicle wells 0%, saturating PEA agonist 100%; activation, % at 3 µM; 360,000 compounds, 0.99% hits; AID 624467;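 active = activation above the mean activation of all test compounds in the run plus 3 SD, cut at about 38% in these data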
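Test system: RD-HGA16 (CHO) cells co-expressing Gα16 and hTAAR1 / Benchmarks: DMSO vehicle as 0%, PEA at EC100 as 100% / Repeats: no replicates (n 1) / Measure: % activation from peak over basal fluorescence ratio, DMSO-to-PEA scaled / Timing: 17-24 h plating, Fluo-8 75 min 37 °C, 30 min RT / Technique: kinetic Fluo-8 calcium fluorescence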
OXTR ag = activates the human oxytocin receptor. P30559. CHO-OTR cells, Fluo-8 calcium fluorescence; normalized: DMSO 0%, oxytocin 100%. activation, % at 3 µM. 320,000 compounds, 0.32% hits. AID 2435;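 active = activation above the mean of all tested compounds plus 3 SD, cutoff set per screening run, cut at about 20% in these data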;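 also: peak over basal fluorescence ratio from a 100 s FLIPR kinetic read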
TAAR1 antagonist = antagonists of human TAAR1; Q96RJ0; CHO RD-HGA16 TAAR1, Fluo-8 calcium fluorescence, antagonist; inhibition, % at 3 µM; 360,000 compounds, 1.5% hits; AID 624466;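 active = inhibition above a per-plate cutoff, the mean inhibition of test compounds on that plate plus 3 SD, cut at about 49% in these data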;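 also: 0% = DMSO plus EC80 beta-PEA response and 100% = DMSO alone without agonist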
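Test system – hTAAR1-expressing CHO RD-HGA16 cells, Gα16-coupled · Also added – β-PEA at EC80 concentration, post-compound challenge · Compound – 3 µM, single point · Incubation – dye loading 75 min at 37 °C, then 30 min room temperature · Measured by – Fluo-8 intracellular calcium dye fluorescence, real-time kinetic reads · Benchmarks – vehicle and agonist controls · Replicates – singlicate, one well per test compound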
TAAR1 nonsel count = counter-screen for TAAR1 antagonists: nonselective antagonists; 2,400 compounds, 77% hits; counterscreen cell line, calcium fluorescence, antagonist mode; shares compounds with TAAR1 antagonist; inhibition, % at 3 µM; in the data active = inhibition above about 22%;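 also: CHO-Ga16 host cells stimulated with ATP at an EC80 level; 0% = agonist EC80 plus vehicle and 100% = vehicle without agonist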
TAAR1 antag conf = confirmation of human TAAR1 antagonists. shares compounds with TAAR1 antagonist. TAAR1-expressing cells, fluorescence antagonist read-out. inhibition, % at 3 µM. 2,400 compounds, 40% hits; in the data active = inhibition above about 49%;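 also: CHO-Ga16 host cells challenged with agonist PEA near its EC80; 0% = agonist at EC80 plus vehicle and 100% = vehicle with no agonist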
Ga16 nonsel ag = nonselective Ga16 agonist in TAAR1 antagonist counter-screen | Ga16-expressing cells, calcium fluorescence, agonist counterscreen | shares compounds with TAAR1 antagonist | 2,400 compounds, 18% hits | activation, % at 3 µM; in the data active = activation above about 12%;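 also: 0% = vehicle wells and 100% = saturating stimulus response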
TAAR1 ag counter = TAAR1 agonism, antagonist counter-screen; activation, % at 3 µM; shares compounds with TAAR1 antagonist; 2,400 compounds, 2% hits; AID 651955; hTAAR1 cell line, fluorescence activation, agonist mode; in the data active = activation above about 37%;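 also: CHO cells stably expressing TAAR1 with calcium dye readout; 0% = DMSO vehicle and 100% = full agonist response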
* hit, by the source's call; x = no result shown. A selection: hits, their analogues and other compounds. The true share with any hit is near 2.3%.

SMILES	OXTR potentiate	V1aR counter	TAAR1 ag	OXTR ag	TAAR1 antagonist	TAAR1 nonsel count	TAAR1 antag conf	Ga16 nonsel ag	TAAR1 ag counter
C=CCC[C@@H](Cc1ccc(F)cc1)C(=O)OC[C@H](Cc1c[nH]c2ccccc12)NC(=O)[C@H](CC=C)CC(=O)NCCO	-4	1	22	0	75*	30*	42	7	7
CC(=O)c1c(C)[nH]c(C(=O)Nc2cccc(S(=O)(=O)N(C)c3ccccc3)c2)c1C	-13	10	17	8	61*	44*	66*	14*	13
Cc1ccc(C2c3[nH]c4ccccc4c3C[C@H]3C(=O)N(c4ccccc4C(=O)NCCN4CCOCC4)C(=O)N23)cc1 (stereo partly specified)	-1	3	10	5	61*	27*	42	7	9
O=c1cc(COc2ccccc2[N+](=O)[O-])nc2sccn12	-5	0	2	1	4	x	x	x	x
O=C1NC[C@H](CCCCN2C[C@H](Cc3ccc(O)cc3)N(CCc3ccccc3)C(=O)C2=O)N(Cc2ccccc2)C1=O	x	x	2	x	-9	x	x	x	x
CCOc1ccc(C(=O)NNC2CC(=O)N(Cc3ccc(Cl)cc3)C2=O)cc1OC (stereo unspecified)	-10	-1	-3	-2	-10	x	x	x	x
COc1ccccc1N1CCN(C(=O)C2CCN(S(=O)(=O)c3ccc4c(c3)CC(C)N4C(C)=O)CC2)CC1 (stereo unspecified)	-11	8	10	5	24	x	x	x	x
Cc1ccc(-c2c(C(=O)N/N=C/c3cccs3)nnn2-c2nonc2N)cc1	-10	17	x	18	x	x	x	x	x
COc1cccc(C(=O)CC(=O)C(=O)Nc2cc(OC)c(OC)c(OC)c2)c1	-12	1	x	0	x	x	x	x	x
Cc1c(NC(=O)CSc2ccc(Cl)cc2)cccc1-c1nc2ncccc2o1	-4	4	11	1	60*	31*	46	11	10
NC(=O)C1CCN(C(=O)c2cc(-c3ccc(Cl)s3)nc3ccccc23)CC1	-3	1	12	3	60*	32*	44	11	13
CCN(CC)S(=O)(=O)c1ccc2nc(NC(=O)c3cccs3)sc2c1	-22	6	37	8	63*	18	37	10	17
Cc1cc(C)c2sc(N(CCCN(C)C)C(=O)c3ccc(S(=O)(=O)N(C)Cc4ccccc4)cc3)nc2c1	-10	2	35	11	50*	39*	40	26*	46*
CC1(c2ccccc2)NC(=O)N(Cc2ccc([N+](=O)[O-])cc2)C1=O (stereo unspecified)	-8	7	1	4	10	x	x	x	x
O=c1[nH]c2ccc(NC(=S)Nc3ccccc3)cc2[nH]1	-10	1	7	1	-8	x	x	x	x
Cc1c(C(=O)NCc2ccc(Cl)c(Cl)c2)sc(=O)n1Cc1ccc(S(C)(=O)=O)cc1	x	x	21	x	72*	35*	37	14*	13
O=c1[nH]c(O)c(/C=C2\C=Nc3ccc(Br)cc32)[nH]1	-4	2	7	0	-4	x	x	x	x
CC(C)(C)N(Cc1ccccc1)C(=O)COC(=O)c1ccccc1SCC(=O)N1CCCC1	-4	1	6	-1	61*	21	43	9	11
CSc1ccccc1NC(=O)c1cc(-c2cccs2)on1	-8	2	29	1	55*	11	5	1	5
CN(C(=O)COC(=O)/C=C/c1ccc(S(=O)(=O)N2CCc3ccccc32)cc1)C1CCS(=O)(=O)C1 (stereo unspecified)	-3	1	0	1	101*	7	11	3	4
COc1ccc(N2CCN(C(=O)c3cc(-c4cc(OC)ccc4OC)nc4ccccc34)CC2)cc1	-9	0	10	-1	60*	27*	49*	11	15
